Data: ChEMBL document CHEMBL1914423, “New imidazo[2,1-b]thiazole derivatives: synthesis, in vitro anticancer evaluation, and in silico studies” (Eur J Med Chem, 2011)

What was measured:
[1] = Antiproliferative activity against human A375P cells after 48 hrs by MTT assay; assay type: functional, cell-based
Procedure, shortened: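 A375P cells in DMEM with 10% FBS at 37 °C, 5% CO2. Seeded at 5×10³ cells/well, held 24 h, then treated with 12-point 3-fold serial dilutions for 48 h. Viability by MTT reduction. IC50 values are means of triplicate experiments.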

CCRF-CEM = assay: Anticancer activity against human CCRF-CEM cells assessed as cell growth at 10^-5 M after 48 hrs by SRB assay; assay type: functional; details: read-out: Activity
Procedure, shortened: (§1)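 NCI-60 single-dose screen at one concentration. Cells grown in RPMI 1640 with 5% FBS and 2 mM L-glutamine, plated at 5000–40,000 cells/well, and pre-incubated 24 h at 37 °C in 5% CO2 before DMSO-dissolved drug was added. Cells fixed with TCA, SRB-stained, absorbance read at 515 nm. Percent growth calculated against time-zero and untreated control plates.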

HL-60(TB) = assay: Anticancer activity against human HL-60(TB) cells assessed as cell growth at 10^-5 M after 48 hrs by SRB assay; assay type: functional; details: HL-60, 48 h, read-out: Activity
Procedure, shortened: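 NCI-60 single-dose screen. Cells in RPMI 1640 with 5% FBS and 2 mM L-glutamine were plated at 5000–40,000 cells/well and preincubated 24 h at 37 °C before one compound concentration. Time-zero plates were TCA-fixed at drug addition. For suspension cells, settled cells were fixed with cold TCA, then SRB-stained and read at 515 nm. Percent growth was calculated from time-zero, control and treated absorbances.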

K562 = assay: Anticancer activity against human K562 cells assessed as cell growth at 10^-5 M after 48 hrs by SRB assay; assay type: functional; details: K562, 48 h, read-out: Activity; procedure, shortened: as §1
SR = assay: Anticancer activity against human SR cells assessed as cell growth at 10^-5 M after 48 hrs by SRB assay; assay type: functional; details: read-out: Activity
Procedure, shortened: (§2)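 NCI-60 single-dose screen: cells in RPMI 1640 with 5% FBS and 2 mM L-glutamine, plated at 5000–40,000 cells/well by doubling time, and preincubated 24 h at 37 °C. Compound given at one concentration from DMSO stock. Cells TCA-fixed and SRB-stained, absorbance at 515 nm. Percent growth relative to time-zero and untreated controls; inhibition % = 100 − growth %.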

A549 = assay: Anticancer activity against human A549 cells assessed as cell growth at 10^-5 M after 48 hrs by SRB assay; assay type: functional; details: A549, 48 h, read-out: Activity; procedure, shortened: as §1
EKVX = assay: Anticancer activity against human EKVX cells assessed as cell growth at 10^-5 M after 48 hrs by SRB assay; assay type: functional; details: read-out: Activity; procedure, shortened: as §1
HOP-62 = assay: Anticancer activity against human HOP62 cells assessed as cell growth at 10^-5 M after 48 hrs by SRB assay; assay type: functional; details: HOP-62, 48 h, read-out: Activity; procedure, shortened: as §1
HOP-92 = assay: Anticancer activity against human HOP92 cells assessed as cell growth at 10^-5 M after 48 hrs by SRB assay; assay type: functional; details: HOP-92, 48 h, read-out: Activity; procedure, shortened: as §1
NCI-H226 = assay: Anticancer activity against human NCI-H226 cells assessed as cell growth at 10^-5 M after 48 hrs by SRB assay; assay type: functional; details: NCI-H226, 48 h, read-out: Activity
NCI-H522 = assay: Anticancer activity against human NCI-H522 cells assessed as cell growth at 10^-5 M after 48 hrs by SRB assay; assay type: functional; details: NCI-H522, 48 h, read-out: Activity
HCC 2998 = assay: Anticancer activity against human HCC2998 cells assessed as cell growth at 10^-5 M after 48 hrs by SRB assay; assay type: functional; details: HCC 2998, 48 h, read-out: Activity; procedure, shortened: as §1
HCT-116 = assay: Anticancer activity against human HCT116 cells assessed as cell growth at 10^-5 M after 48 hrs by SRB assay; assay type: functional; details: HCT-116, 48 h, read-out: Activity; procedure, shortened: as §1
HCT-15 = assay: Anticancer activity against human HCT15 cells assessed as cell growth at 10^-5 M after 48 hrs by SRB assay; assay type: functional; details: HCT-15, 48 h, read-out: Activity; procedure, shortened: as §1
SW-620 = assay: Anticancer activity against human SW620 cells assessed as cell growth at 10^-5 M after 48 hrs by SRB assay; assay type: functional; details: SW-620, 48 h, read-out: Activity; procedure, shortened: as §2
SF-295 = assay: Anticancer activity against human SF295 cells assessed as cell growth at 10^-5 M after 48 hrs by SRB assay; assay type: functional; details: SF-295, 48 h, read-out: Activity
LOX IMVI = assay: Anticancer activity against human LOXIMVI cells assessed as cell growth at 10^-5 M after 48 hrs by SRB assay; assay type: functional; details: read-out: Activity; procedure, shortened: as §1
MDA-MB-435 = assay: Anticancer activity against human MDA-MB-435 cells assessed as cell growth at 10^-5 M after 48 hrs by SRB assay; assay type: functional; details: MDA-MB-435, 48 h, read-out: Activity
SK-MEL-2 = assay: Anticancer activity against human SK-MEL-2 cells assessed as cell growth at 10^-5 M after 48 hrs by SRB assay; assay type: functional; details: SK-MEL-2, 48 h, read-out: Activity
SK-MEL-5 = assay: Anticancer activity against human SK-MEL-5 cells assessed as cell growth at 10^-5 M after 48 hrs by SRB assay; assay type: functional; details: SK-MEL-5, 48 h, read-out: Activity
UACC-257 = assay: Anticancer activity against human UACC257 cells assessed as cell growth at 10^-5 M after 48 hrs by SRB assay; assay type: functional; details: UACC-257, 48 h, read-out: Activity; procedure, shortened: as §2
IGROV-1 = assay: Anticancer activity against human IGROV1 cells assessed as cell growth at 10^-5 M after 48 hrs by SRB assay; assay type: functional; details: IGROV-1, 48 h, read-out: Activity; procedure, shortened: as §1
OVCAR-4 = assay: Anticancer activity against human OVCAR4 cells assessed as cell growth at 10^-5 M after 48 hrs by SRB assay; assay type: functional; details: OVCAR-4, 48 h, read-out: Activity
786-0 = assay: Anticancer activity against human 786-0 cells assessed as cell growth at 10^-5 M after 48 hrs by SRB assay; assay type: functional; details: 786-0, 48 h, read-out: Activity; procedure, shortened: as §1
CAKI-1 = assay: Anticancer activity against human Caki1 cells assessed as cell growth at 10^-5 M after 48 hrs by SRB assay; assay type: functional; details: CAKI-1, 48 h, read-out: Activity; procedure, shortened: as §1
UO-31 = assay: Anticancer activity against human UO31 cells assessed as cell growth at 10^-5 M after 48 hrs by SRB assay; assay type: functional; details: UO-31, 48 h, read-out: Activity; procedure, shortened: as §2
PC-3 = assay: Anticancer activity against human PC3 cells assessed as cell growth at 10^-5 M after 48 hrs by SRB assay; assay type: functional; details: PC-3, 48 h, read-out: Activity

| SMILES | IC50 [1] [µM] | growth at 10 µM (CCRF-CEM) [%] | growth at 10 µM (HL-60(TB)) [%] | growth at 10 µM (K562) [%] | growth at 10 µM (SR) [%] | growth at 10 µM (A549) [%] | growth at 10 µM (EKVX) [%] | growth at 10 µM (HOP-62) [%] | growth at 10 µM (HOP-92) [%] | growth at 10 µM (NCI-H226) [%] | growth at 10 µM (NCI-H522) [%] | growth at 10 µM (HCC 2998) [%] | growth at 10 µM (HCT-116) [%] | growth at 10 µM (HCT-15) [%] | growth at 10 µM (SW-620) [%] | growth at 10 µM (SF-295) [%] | growth at 10 µM (LOX IMVI) [%] | growth at 10 µM (MDA-MB-435) [%] | growth at 10 µM (SK-MEL-2) [%] | growth at 10 µM (SK-MEL-5) [%] | further results |
| --- | --- | --- | --- | --- | --- | --- | --- | --- | --- | --- | --- | --- | --- | --- | --- | --- | --- | --- | --- | --- | --- |
| COc1cccc(-c2nc3sccn3c2-c2ccnc(NCCNC(=O)c3cc(C(F)(F)F)cc(C(F)(F)F)c3)n2)c1 | > 10 | 69.9 | 131 | 83.5 | 78.1 | 81.2 | 84.4 | 109 | 38.5 | 102 | 78.4 | 90.2 | 69.1 | 83.8 | 119 | 94.5 | 92.5 | 83.9 | 81.8 | 75 | growth at 10 µM (UACC-257): 99.6%; growth at 10 µM (IGROV-1): 81.5%; growth at 10 µM (OVCAR-4): 103%; growth at 10 µM (786-0): 75.9%; growth at 10 µM (CAKI-1): 85.9%; growth at 10 µM (UO-31): 61.2%; growth at 10 µM (PC-3): 49.5% |
| COc1cccc(-c2nc3sccn3c2-c2ccnc(NCCNC(=O)c3ccccc3O)n2)c1 | 7.5 | 34.7 | 99.5 | 59.4 | 95 | 82.5 | 98.9 | 114 | 75.5 | 97.7 | 61.7 | 113 | 69.7 | 66.1 | 119 | 101 | 68.5 | 54.3 | 80.7 | 48.6 | growth at 10 µM (UACC-257): 78.7%; growth at 10 µM (IGROV-1): 60.9%; growth at 10 µM (OVCAR-4): 116%; growth at 10 µM (786-0): 91%; growth at 10 µM (CAKI-1): 68.8%; growth at 10 µM (UO-31): 48.6%; growth at 10 µM (PC-3): 62.8% |
| COc1cccc(-c2nc3sccn3c2-c2ccnc(NCCNC(=O)c3cccc(C(F)(F)F)c3)n2)c1 | 4.8 | 39.3 | 83.6 | 48.1 | 63.2 | 56 | 76.2 | 99.5 | 106 | 87.5 | 48.8 | 87.1 | 56.9 | 55.8 | 103 | 54.2 | 54.7 | 38.8 | 77 | 48.4 | growth at 10 µM (UACC-257): 78.4%; growth at 10 µM (IGROV-1): 53.4%; growth at 10 µM (OVCAR-4): 89%; growth at 10 µM (786-0): 76%; growth at 10 µM (CAKI-1): 50.6%; growth at 10 µM (UO-31): 39.5%; growth at 10 µM (PC-3): 55% |
